The source made the active and inactive calls.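 How the source made its calls: active means compounds cutting phorbol ester driven platelet P-selectin display by over 50% in every run; inconclusive means over 50% in some runs but not others; inactive means 50% or less in every run.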
Test system: human washed platelets, PMA-induced P-selectin, flow cytometry
Experiment: inhibitors of PMA-stimulated platelet P-selectin exposure, selectivity assay for platelet activation inhibitor project, cell-based, fluorescence, flow cytometry, platelets (AID 2509)
Details: at 30 µM; hits give high values
Summary of the method: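 System: platelets, PMA-induced surface P-selectin expression / Probe or stimulus: PMA at 5 nM, platelet activating stimulus / Dosing: single compound dose of 30 µM / Schedule: 20 min compound, 15 min PMA, 20 min antibody / Signal: flow cytometry, PE anti-P-selectin label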

Row | Structure (SMILES) | inhibition
1 | C/C(=N/NC(=O)C1CCCC1)c1ccc(NC(=O)C(F)(F)F)cc1 | 9.5% (inactive)
2 | Cc1ccc(-n2c(N)c(C#N)c(-c3ccccc3)c(C#N)c2=O)cc1 | 5.5% (inactive)

Reference: PubChem BioAssay AID2509 (Broad Institute, 2010)
